“And” between values parts separate entries of the source, which are not always exact repeats. Equal entries are not always repeated.
Tests used:
Type in all cases: functional
Mus musculus [1] = species: Mus musculus; assay: In vitro bone-reabsorbing activity was examined in fetal mouse calvaria prelabeled with 45 Ca at 120 nM concentration, Ca release
Outline: (§1)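 Paired half fetal mouse calvaria, split along the midsagittal suture, were precultured 24 h at 37 °C under 5% CO₂ in air in BGJ medium containing 1 mg/mL bovine serum albumin. Halves were then moved to fresh medium with or without derivative for 6 more days. Bones were digested overnight in HCl, and ⁴⁵Ca in the medium and bone was counted. ⁴⁵Ca release % = medium/(medium+bone)×100, reported as treated/control ratio. Student's t test.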

Mus musculus [2] = species: Mus musculus; assay: In vitro bone-reabsorbing activity was examined in fetal mouse calvaria prelabeled with 45 Ca at 12 nM concentration, Ca release; outline: as §1
Mus musculus [3] = species: Mus musculus; assay: In vitro bone-resorbing activity was examined in fetal mouse calvaria prelabeled with 45Ca at 12 nM concentration; outline: as §1
Mus musculus [4] = species: Mus musculus; assay: In vitro bone-resorbing activity was examined in fetal mouse calvaria prelabeled with 45Ca at 120 nM concentration; outline: as §1
Mus musculus [5] = species: Mus musculus; assay: In vitro bone-resorbing activity was examined in fetal mouse calvaria prelabeled with 45Ca at 1.2 nM concentration; outline: as §1
Mus musculus [6] = species: Mus musculus; assay: In vitro bone-reabsorbing activity was examined in fetal mouse calvaria prelabeled with 45 Ca at 1.2 nM concentration, Ca release; outline: as §1

Compound	T/C (Mus musculus [1])	T/C (Mus musculus [2])	T/C (Mus musculus [3])	T/C (Mus musculus [4])	T/C (Mus musculus [5])	T/C (Mus musculus [6])
C[C@H](CCCC(C)(C)O)C1CCC2/C(=C/C3OOCC4=C3C[C@@H](O)CC4)CCCC21C (stereo partly drawn)	2.43	1.61				
C[C@H](CCCC(C)(C)O)C1CCC2/C(=C/c3occ4c3CC(O)CC4)CCCC21C (stereo partly drawn)			1.63	2.64	1.05 and 0.98	
C=C1CC[C@H](O)C/C1=C/C=C1\CCC[C@]2(C)[C@@H]([C@H](C)CCCC(C)(C)O)CC[C@@H]12 [CALCIFEDIOL ANHYDROUS]	1.74	1.33				1
